Laboratory results published in ChEMBL document CHEMBL2046437, “In vitro stability and in vivo anti-inflammatory efficacy of synthetic jasmonates” (Bioorg Med Chem, 2012).
The source made the active and inactive calls. The calls are words filed in the database; no cut-off is given here.

Tests used:
[1] = Stability in presence of porcine liver esterase assessed as esterase-mediated compound hydrolysis by measuring ratio of intact compounds and their corresponding acids in pH 7.4 phosphate buffer at 37 degC at 30 mins post incubation by RP-HPLC; type: ADME; settings: pig, isolated protein, pH 7.4, 0.5 h
In short: (§1)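 About 0.5 mg ester was incubated with 50 µL porcine liver esterase stock in 0.01 M phosphate buffer (pH 7.4, 1 mL) plus 10 µL acetone at 37 °C. Intact ester/acid peak-area ratio given as mean ± SD of two experiments.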

[2] = Stability in presence of porcine liver esterase assessed as esterase-mediated compound hydrolysis by measuring ratio of intact compounds and their corresponding acids in pH 7.4 phosphate buffer at 37 degC at 60 mins post incubation by RP-HPLC; type: ADME; settings: pig, isolated protein, pH 7.4, 1 h; in short: as §1
[3] = Cytotoxicity in mouse RAW264.7 cells after 24 hrs by MTT assay; type: cell-based; settings: read-out: TC50
In short: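 RAW264.7 cells in DMEM with 10% FBS were treated for 24 h, then incubated with MTT for 4 h. Formazan was dissolved in DMSO for 30 min and absorbance read at 540 nm. TC50 reported as mean ± SD of triplicate experiments.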

[4] = test system: RAW264.7; test: Selectivity index, ratio of TC50 for mouse RAW264.7 cells to EC50 for antiinflammatory activity in LPS-activated mouse RAW264.7 cells; type: functional
[5] = test system: RAW264.7; test: Antiinflammatory activity in LPS-activated mouse RAW264.7 cells assessed as inhibition of nitric oxide production incubated for 24 hrs by ELISA; type: functional, cell-based; settings: RAW264.7, 24 h, in the assay text read “by Griess reagent method” for “by ELISA”
In short: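 RAW264.7 macrophages (DMEM, 10% FBS, penicillin/streptomycin, 37 °C, 5% CO2) treated with LPS plus compounds for 24 h. Nitrite in supernatant measured by Griess reagent (10 min, room temperature, dark), absorbance 540 nm, quantified against sodium nitrite standard curve. EC50 reported from triplicate experiments, mean ± SD.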

[6] = test system: Rattus norvegicus; test: Antiinflammatory activity in Sprague-Dawley rat assessed as inhibition of carrageenan-induced paw edema at 50 mg/kg, ip dosed 30 mins before carrageenan challenge measured before 6 hrs post carrageenan challenge; type: functional, organism-based; design: dose 50 mg/kg
In short: (§2)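 Male Sprague–Dawley rats (140–160 g, 5 weeks old) received a single intraperitoneal dose in 5% cremophor/5% ethanol in PBS, with vehicle as control. 30 min later, 0.1 mL of 1% carrageenan in saline was injected subplantar into the right hind paw, with saline in the left. Paw volume was measured by plethysmometer at 0, 0.5, 1, 2, 4, 6 and 24 h.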

[7] = test system: Rattus norvegicus; test: Antiinflammatory activity in Sprague-Dawley rat assessed as inhibition of carrageenan-induced paw edema at 50 mg/kg, ip dosed 30 mins before carrageenan challenge measured at 24 hrs post carrageenan challenge; type: functional; in short: as §2
[8] = test system: Rattus norvegicus; test: Antiinflammatory activity in Sprague-Dawley rat assessed as inhibition of carrageenan-induced paw edema at 50 mg/kg, ip dosed 30 mins before carrageenan challenge; type: functional, organism-based; design: dose 50 mg/kg; in short: as §2
[9] = test system: Rattus norvegicus; test: Antiinflammatory activity in Sprague-Dawley rat assessed as inhibition of carrageenan-induced paw edema at 25 mg/kg, ip dosed 30 mins before carrageenan challenge measured before 6 hrs post carrageenan challenge; type: functional, organism-based; design: dose 25 mg/kg; in short: as §2
[10] = test system: Rattus norvegicus; test: Antiinflammatory activity in Sprague-Dawley rat assessed as inhibition of carrageenan-induced paw edema at 25 mg/kg, ip dosed 30 mins before carrageenan challenge measured at 24 hrs post carrageenan challenge; type: functional; settings: route intraperitoneal; in short: as §2

Ratio [1] | Ratio [2] | EC50 [5] | SMILES | CC50 at 24 h [3] | Ratio [4] | Activity [6] | inhibition in vivo at 50 mg/kg ([7]; route intraperitoneal) | Activity [8] | Activity [9] | inhibition in vivo at 25 mg/kg [10] | inhibition [7]
7.6 | 3.5 | 42 µM | CC/C=C\C[C@H]1C(=O)C=C[C@H]1CC(=O)OCCOCCOCCO | 162 µM | 4 |  |  |  |  |  | 
0.1 | 0 | 19 µM | CC/C=C\CC1C(=O)C=CC1CC(=O)OC (stereo not given) | 140 µM | 7 |  |  |  |  |  | 
1.4 | 0.4 | 18 µM | CC/C=C\C[C@H]1C(=O)C=C[C@H]1CC(=O)OC(C)c1ccccc1 (stereo not given in full) | 31 µM | 2 |  |  |  |  |  | 
0.3 | 0 | 33 µM | CC/C=C\C[C@H]1C(=O)C=C[C@H]1CC(=O)OCCOCCOC | 161 µM | 5 |  |  |  |  |  | 
11.2 | 9.8 | 20 µM | CC/C=C\C[C@H]1C(=O)C=C[C@H]1CC(=O)OC(C)(C)C | 33 µM | 1 |  |  |  |  |  | 
0 |  | 23 µM | CC/C=C\C[C@H]1C(=O)C=C[C@H]1CC(=O)OCCC | 35 µM | 1 |  |  |  |  |  | 
0.5 | 0.1 | 20 µM | CC/C=C\C[C@H]1C(=O)C=C[C@H]1CC(=O)OC(C)C | 58 µM | 3 |  |  |  |  |  | 
0 |  | 20 µM | CC/C=C\C[C@H]1C(=O)C=C[C@H]1CC(=O)OCC | 146 µM | 7 |  |  |  |  |  | 
0 |  | 23 µM | CC/C=C\C[C@H]1C(=O)C=C[C@H]1CC(=O)OCCCC | 31 µM | 1 |  |  |  |  |  | 
0.5 | 0.2 | 23 µM | CC/C=C\C[C@H]1C(=O)C=C[C@H]1CC(=O)OC(C)COC (stereo not given in full) | 161 µM | 7 |  |  |  |  |  | 
 |  | 0.58 µM | CC/C=C\C[C@H]1C(=O)C(Cl)=C[C@H]1CC(=O)OCCO | 6.25 µM | 10.8 | inactive | 62.4% | Active |  |  | 
0.1 | 0 | 27 µM | CC/C=C\C[C@H]1C(=O)C=C[C@H]1CC(=O)OCCOC | 160 µM | 6 |  |  |  |  |  | 
0 |  | 33 µM | CC/C=C\C[C@H]1C(=O)C=C[C@H]1CC(=O)Oc1ccccc1 | 158 µM | 5 |  |  |  |  |  | 
0 |  | 32 µM | CC/C=C\C[C@H]1C(=O)C=C[C@H]1CC(=O)Oc1ccccc1OC | 161 µM | 5 |  |  |  |  |  | 
0.3 | 0 | 35 µM | CC/C=C\C[C@H]1C(=O)C=C[C@H]1CC(=O)OCCOCCOCCOC | 163 µM | 5 |  |  |  |  |  | 
5.9 | 3.1 | 36 µM | CC/C=C\C[C@H]1C(=O)C=C[C@H]1CC(=O)OCCOCCO | 166 µM | 5 |  |  |  |  |  | 
0 |  | 25 µM | CC/C=C\C[C@H]1C(=O)C=C[C@H]1CC(=O)OCCCCC | 37 µM | 1 |  |  |  |  |  | 
 |  | 0.65 µM | CC/C=C\C[C@H]1C(=O)C(Cl)=C[C@H]1CC(=O)OC1CCCCC1 | 9.69 µM | 14.9 |  |  |  |  |  | 
 |  |  | COc1ccc2c(c1)c(CC(=O)O)c(C)n2C(=O)c1ccc(Cl)cc1 [INDOMETHACIN] |  |  |  |  |  | Active | 57.1% | 
4.1 | 1.1 | 22 µM | CC/C=C\C[C@H]1C(=O)C=C[C@H]1CC(=O)OC1CCCCC1 | 31 µM | 2 |  |  |  |  |  | 
 |  | 0.83 µM | CC/C=C\C[C@H]1C(=O)C(Cl)=C[C@H]1CC(=O)OC(C)(C)C | 11.5 µM | 13.9 | inactive |  | Active |  |  | Active
1.7 | 0.7 | 24 µM | CC/C=C\C[C@H]1C(=O)C=C[C@H]1CC(=O)OCCO | 161 µM | 7 |  |  |  |  |  | 
0.2 | 0 | 20 µM | CC/C=C\C[C@H]1C(=O)C=C[C@H]1CC(=O)OCc1ccccc1 | 31 µM | 1 |  |  |  |  |  | 
0.4 | 0.1 | 22 µM | CC/C=C\C[C@H]1C(=O)C=C[C@H]1CC(=O)OC(C)CC (stereo not given in full) | 53 µM | 2 |  |  |  |  |  | 
0 |  | 23 µM | CC/C=C\C[C@H]1C(=O)C=C[C@H]1CC(=O)Oc1ccc(O)cc1 | 49 µM | 2 |  |  |  |  |  | 
